Bioassay records: PubChem BioAssay, Sanford-Burnham Center for Chemical Genomics
EBI2 block: blocks human EBI2 receptor beta-arrestin signaling; P32249; EBI2 beta-arrestin recruitment, luminescence, 7a,25-OHC stimulated; inhibition, % at 5 µM; 360,000 compounds, 0.81% hits; AID 651636; in the data active means inhibition above about 38%;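 further: enzyme fragment complementation signal reports receptor beta-arrestin coupling in cells; 0% = agonist plus DMSO wells and 100% = wells without agonist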
Target sequence (P32249 whole entry, looked up, the tested form may be a part): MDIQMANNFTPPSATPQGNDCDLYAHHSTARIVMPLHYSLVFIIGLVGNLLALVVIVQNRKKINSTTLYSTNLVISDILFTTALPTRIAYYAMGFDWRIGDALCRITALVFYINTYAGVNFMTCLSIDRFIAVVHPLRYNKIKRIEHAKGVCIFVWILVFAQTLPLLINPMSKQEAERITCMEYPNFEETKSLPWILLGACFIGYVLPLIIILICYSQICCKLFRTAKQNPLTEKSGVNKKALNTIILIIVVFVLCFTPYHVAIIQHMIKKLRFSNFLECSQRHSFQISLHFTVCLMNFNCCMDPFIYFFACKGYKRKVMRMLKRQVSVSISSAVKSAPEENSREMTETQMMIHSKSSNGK
APJ antagonist: antagonists of human APJ apelin receptor. P35414. CHO-K1 APJ beta-arrestin complementation, luminescence. inhibition, % at 20 µM. 330,000 compounds, 0.32% hits. AID 2521;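 active means inhibition above about 40% at 20 µM, limit read from the data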;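 further: cells challenged with 10 nM apelin-13 agonist together with compound; plate controls were apelin-13 plus DMSO wells for no effect and DMSO wells lacking apelin-13 for full effect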
CXCR6 block: CXCR6 (human) receptor inhibition | 360,000 compounds, 0.36% hits | CHO-K1 PathHunter CXCR6 beta-arrestin, luminescence | AID 602244 | inhibition, % at 20 µM; in the data active means inhibition above about 34%, passing the limit was not always enough;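 further: antagonist mode with CXCL16 agonist at 10 nM final; 0% = 10 nM CXCL16 with DMSO and 100% = unstimulated wells without agonist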
Target sequence (O00574 whole entry, looked up): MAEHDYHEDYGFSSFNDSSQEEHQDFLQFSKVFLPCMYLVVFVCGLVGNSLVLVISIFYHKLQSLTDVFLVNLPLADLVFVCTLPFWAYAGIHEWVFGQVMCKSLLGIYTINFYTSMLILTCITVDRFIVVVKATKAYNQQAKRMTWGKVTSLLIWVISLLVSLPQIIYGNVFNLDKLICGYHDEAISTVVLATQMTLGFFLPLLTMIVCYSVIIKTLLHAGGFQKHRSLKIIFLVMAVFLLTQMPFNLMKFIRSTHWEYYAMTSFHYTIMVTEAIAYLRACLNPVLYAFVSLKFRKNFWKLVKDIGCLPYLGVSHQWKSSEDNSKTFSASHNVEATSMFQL
CCR6 antag: blocks CCL20-driven beta-arrestin recruitment at human CCR6; CHO-K1 CCR6 PathHunter beta-arrestin, luminescence, CCL20-stimulated; inhibition, % at 20 µM; 340,000 compounds, 0.49% hits;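 active means compounds whose inhibition of the agonist-driven luminescence signal at 20 µM reaches about 50%, limit read from the data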;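 further: cells stimulated with CCL20 at 14 nM final; plate controls were DMSO with CCL20 for no effect and DMSO without agonist for full effect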
APJ agonist: APJ receptor agonism. P35414. CHO-K1 APJ PathHunter beta-arrestin, luminescence; 0% DMSO wells, 100% apelin. activation, % at 20 µM. 330,000 compounds, 0.11% hits. AID 2520;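 active means activation more than six SD over the plate average, tested at 20 µM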;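 further: 0% = DMSO alone and 100% = apelin-13 at 10 nM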
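assay system = CHO-K1 APJ beta-arrestin complementation cell line | input = cell density 1000 per well | dosing = compound 20 µM once, DMSO 1% | timing = compound 90 min 25 °C, reagent 1 h | measured by = luminescence from split beta-galactosidase complementation, Galacton Star/Emerald II substrate | read-out basis = APJ agonist activity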
EBI2 antag conf: confirmation of human EBI2 receptor antagonists. shares compounds with EBI2 block. EBI2 beta-arrestin luminescence, 7a,25-OHC antagonism. inhibition, % at 5 µM. 2,400 compounds, 29% hits. AID 651997;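 active means inhibition of at least 50%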
EBI2 ag: counter-screen for EBI2 antagonists: EBI2 agonist activity | shares compounds with EBI2 block | EBI2-expressing cells, agonist mode, luminescence, 60 min; 0% vehicle, 100% 7α,25-dihydroxycholesterol control | activation, % at 5 µM | 2,400 tested, under 10 active | AID 652000;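 active means activation of at least 50%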
bGal cs: beta-galactosidase inhibition counter-screen | shares compounds with EBI2 block | purified beta-galactosidase, luminescent Galacton Star, 15 min | inhibition, % at 5 µM | 2,400 compounds, 1% hits;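 active means replicate-average signal at least 3 plate SD below neutral wells, shown as high inhibition, flagging enzyme-inhibiting false positives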;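 further: 0% = DMSO wells with enzyme and 100% = wells lacking enzyme; higher means stronger loss of beta-gal luminescence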
The depositor's hits bear a star; x = no result shown. Compounds with a hit are over-represented: about 1.5% of the library has one in this group of screens.

SMILES | EBI2 block | APJ antagonist | CXCR6 block | CCR6 antag | APJ agonist | EBI2 antag conf | EBI2 ag | bGal cs
COc1cc(Cl)c(C)cc1NC(=O)CN1CCN(C(=O)c2cccs2)CC1 | 4 | x | 2 | x | x | x | x | x
CSc1ccccc1NC(=O)c1cc(-c2cccnc2)nc2ccc(Br)cc12 | 41* | 5 | 8 | 4 | 2 | 16 | -1 | -7
CC1=CC(C)(C)Nc2ccc(OS(=O)(=O)c3ccc(C)cc3)cc21 | 42* | -3 | -2 | 11 | 7 | 13 | 0 | 2
Cc1cc(C)c(N=C2C(=O)Nc3ccccc32)c(C)c1 | -9 | 27 | 16 | 15 | -4 | x | x | x
C[C@@H]1OC(C2CCCCC2)N(C)[C@H]2C[C@H]3c4[nH]c5ccccc5c4CCN3C[C@@H]12 (stereo partly specified) | -17 | x | -1 | x | x | x | x | x
Cc1ccc(C)c2nc3sc(C(=O)N4CCOCC4)c(N)c3cc12 | 29 | 5 | 0 | -3 | -1 | x | x | x
COc1ccccc1C(=O)N/C(=C/c1ccco1)C(=O)Nc1cccc(C(=O)O)c1 | -4 | 24 | -4 | 10 | 1 | x | x | x
O=C(Nc1ccc(Cl)cc1)N1CCN(c2ccc3nnc(-c4ccc(F)cc4)n3n2)CC1 | 48* | 9 | 5 | 2 | -3 | 49 | -2 | -8
CCc1cc2cc(C(=O)N3CCN(Cc4ccccc4)CC3)sc2s1 | 97* | -2 | -4 | 8 | -3 | 85* | 1 | 5
CCN(CC)S(=O)(=O)c1ccc(N2CCN(C)CC2)c(NC(=O)Nc2ccc(C)cc2)c1 | 1 | -6 | -7 | 2 | 6 | x | x | x
O=C(c1cc(=O)c2cc(Cl)ccc2o1)N1CCN(Cc2ccccc2)CC1 | 93* | 11 | 7 | -2 | -4 | 92* | 0 | 4
Cc1ccc(N2CC(C(=O)Nc3ccc(S(=O)(=O)NCC4CCCO4)cc3)CC2=O)cc1 (stereo unspecified) | 51* | 7 | -4 | 23 | 2 | 30 | 0 | 1
COc1ccc(C(=O)NNC(=O)CSc2nnc(-c3ccc(O)cc3)n2C)cc1 | 69* | 1 | 1 | -10 | -3 | 45 | 0 | 8
CC(C)(C)C1CCc2onc(C(=O)Nc3cnn(Cc4ccc(F)cc4)c3)c2C1 (stereo unspecified) | 44* | -18 | -4 | -7 | -5 | 8 | -2 | -7
O=C(c1ccc2nc[nH]c2c1)N1CCN(c2cccc(C(F)(F)F)c2)CC1 | -33 | -17 | -3 | 11 | 0 | x | x | x
CC(C)C[C@H]1CNC(=S)N1C[C@H]1CCCN1C[C@H](Cc1ccc(O)cc1)N1C[C@H](Cc2ccccc2)N(CCc2ccccc2)C1=S | 16 | x | 14 | x | x | x | x | x
COc1ccc(C(=O)CC(=O)C(=O)Nc2ccc(OC)c(Cl)c2)cc1 | -8 | 9 | 9 | 15 | -2 | x | x | x
COc1ccc(CCCNC(=O)C2CCC(=O)N(Cc3ccc(Cl)cc3)C2)cc1 (stereo unspecified) | 49* | -25 | 2 | 11 | -2 | 24 | 0 | 9
CCCC(=O)n1nc(-c2ccc(Cl)cc2)nc1SC | 80* | 0 | -13 | -13 | -3 | 40 | 1 | 9
COc1cc(CNc2ccc3[nH]c(=O)[nH]c3c2)cc(Br)c1OCc1ccc(F)cc1 | -4 | -16 | 1 | -2 | 3 | x | x | x
CC(C)n1c(SCC(=O)N2CCN(C)CC2)nc2c1c(=O)n(C)c(=O)n2C | -10 | 19 | -2 | 5 | -1 | x | x | x
O=C(CSc1ccc2c(c1)OCCO2)Nc1ncc(Cl)cc1Cl | -1 | 13 | 2 | 1 | -3 | x | x | x
CCN(CC)S(=O)(=O)c1ccc(N2CCCC2)c(NC(=O)Cc2ccc(OC)cc2)c1 | 0 | 9 | -2 | 5 | -2 | x | x | x
COc1ccc(-c2cc(C(=O)N3CCN(c4ccccc4OC)CC3)no2)cc1 | 68* | -6 | 6 | 11 | -4 | 42 | -2 | -10
COc1cc2ccccc2cc1C(=O)Nc1ccc(Cc2ccncc2)cc1 | 48* | -2 | -12 | 24 | 2 | 39 | 1 | 1
SMILES | EBI2 block | APJ antagonist | CXCR6 block | CCR6 antag | APJ agonist | EBI2 antag conf | EBI2 ag | bGal cs
COC(=O)C1CCN(C(=O)/C=C/c2ccccc2)CC1 | 66* | 13 | -2 | -11 | -2 | 50* | 0 | 7
O=C(Nc1ccc(Cl)cc1)N1CCC(c2nc(-c3ccc(F)cc3)no2)CC1 | 53* | -19 | -3 | 8 | -1 | 33 | 2 | 7
CCOC(=O)C1=C(C)NC(C)=C(C(=O)OCC)C1C(=O)OCC(=O)NCCc1ccccc1 | -2 | 5 | 5 | 6 | -1 | x | x | x
CC(C)C(C(=O)NCC1CCCO1)N(Cc1ccccc1)C(=O)CNS(=O)(=O)c1ccccc1 (stereo unspecified) | 0 | 3 | 2 | -2 | -3 | x | x | x
CCNC(=S)N=Nc1c(O)[nH]c2ccc([N+](=O)[O-])cc12 | 10 | 38 | 21 | 42 | -5 | x | x | x
Cc1cc(C)c(S(=O)(=O)N2CCN(C(=O)CCOc3ccccc3C)CC2)c(C)c1 | 81* | -4 | 0 | 7 | -3 | 46 | 2 | 8
CCOc1ccc(-c2nc(N)ncc2-c2ccc(OC)cc2)c(O)c1 | 69* | -11 | -1 | 10 | 1 | 35 | 0 | -11
CN1CCC(=O)N(CCOc2ccccc2)CC1 | 0 | 0 | -2 | 6 | -5 | x | x | x
COc1ccc(-n2c(COc3ccccc3)nnc2SCC(N)=O)cc1 | 49* | -3 | -5 | -7 | -1 | 3 | -1 | -11
Cc1ccc(OCCNC(=O)CCNS(=O)(=O)c2ccc3ccccc3c2)cc1 | 47* | -6 | -13 | 2 | -2 | 5 | -1 | -10
CN1CCN(C(=O)c2cccc(-c3cnc4cnc(-c5ccccc5Oc5ccccc5)cn34)c2)CC1 | -1 | x | 17 | x | x | x | x | x
O=C(NCc1cccnc1)c1ccc(-c2ccc(Cl)cc2)o1 | 3 | 0 | 3 | 5 | -2 | x | x | x
O=C(Nc1cnn(Cc2ccc(F)cc2)c1)c1cnccn1 | -9 | 14 | 10 | -12 | -2 | x | x | x
Cc1ccc(C)c(S(=O)(=O)N2CCCC2CNC(=O)C(=O)NCc2ccccc2C)c1 (stereo unspecified) | 21 | 6 | 3 | 3 | -2 | x | x | x
Cc1ccc(C(=O)N2CCC(C(=O)c3c(C)cc(C)cc3C)CC2)cc1 | 43* | -8 | -11 | 0 | 0 | 14 | 0 | -11
